Test results published in ChEMBL document CHEMBL1139866, “Synthesis and antimalarial property of orally active phenoxazinium salts” (J Med Chem, 2007).
“And” between values parts separate entries of the source, which are not always exact repeats. Equal values may be shown once.

Legend:
Plasmodium falciparum = test: Antimalarial activity against chloroquine-resistant Plasmodium falciparum K1 after 48 hrs; assay type: functional, organism-based
Plasmodium berghei [1] = test: Antimalarial activity against Plasmodium berghei NK65 infected ICR mice (Mus musculus) as reduced parasitaemia at 5 mg/kg intraperitoneal dose on day 4; assay type: functional; parameters: scale not given: the % may be the effect or the level left
Summary of the method: (§1)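 Peters' four-day suppressive test with P. berghei NK-65 (drug-sensitive) in groups of five ICR mice, dosed intraperitoneally once daily for 4 days. Parasitemia on day 4 is compared with untreated infected controls to give % suppression. Survival is followed after treatment as mean survival days, observed up to day 30.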

[2] = Ratio of EC50 for rat L6 cells to EC50 for Plasmodium falciparum K1; assay type: functional
Summary of the method: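 Selectivity index is the EC50 against rat skeletal myoblast L-6 cells divided by the in vitro EC50 against chloroquine-resistant P. falciparum K1, which was assayed by the Desjardins method.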

Mus musculus [3] = test: Effect on survival of Plasmodium berghei NK65 infected ICR mice (Mus musculus) assessed as mean survival days at 5 mg/kg, intraperitoneal after 4 days; assay type: functional
Summary of the method: (§2)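 Peters' four-day suppressive test in groups of five ICR mice infected with drug-sensitive P. berghei NK-65. Compound given ip once daily for 4 days. Day-4 parasitemia compared with untreated controls to give % suppression. Mice observed after the end of treatment to record mean survival days and the number alive on day 30.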

Mus musculus [4] = test: Effect on survival of Plasmodium berghei NK65 infected ICR mice (Mus musculus) assessed as mean survival days at 10 mg/kg, intraperitoneal after 4 days; assay type: functional; summary of the method: as §2
Plasmodium berghei [5] = test: Antimalarial activity against Plasmodium berghei NK65 infected ICR mice (Mus musculus) as reduced parasitaemia after 20 mg/kg intraperitoneal dose on day 4; assay type: functional; parameters: scale not given: the % may be the effect or the level left; summary of the method: as §1
Mus musculus [6] = test: Effect on survival of Plasmodium berghei NK65 infected ICR mice (Mus musculus) assessed as mean survival days at 20 mg/kg, intraperitoneal after 4 days; assay type: functional; summary of the method: as §2
Plasmodium berghei [7] = test: Antimalarial activity against Plasmodium berghei NK65 infected ICR mice (Mus musculus) as reduced parasitaemia at 30 mg/kg intraperitoneal dose on day 4; assay type: functional; parameters: scale not given: the % may be the effect or the level left; summary of the method: as §2
Mus musculus [8] = test: Effect on survival of Plasmodium berghei NK65 infected ICR mice (Mus musculus) assessed as mean survival days at 30 mg/kg, intraperitoneal after 4 days; assay type: functional; summary of the method: as §2
Mus musculus [9] = test: Effect on survival of Plasmodium berghei NK65 infected ICR mice (Mus musculus) assessed as mean survival days at 100 mg/kg/day, oral after 4 days
Plasmodium berghei [10] = test: Antimalarial activity against Plasmodium berghei NK65 infected ICR mice (Mus musculus) as reduced parasitaemia at 100 mg/kg/day oral dose after 4 days; parameters: scale not given: the % may be the effect or the level left
Plasmodium berghei [11] = test: Antimalarial activity against Plasmodium berghei NK65 infected ICR mice (Mus musculus) as reduced parasitaemia on 10 mg/kg intraperitoneal dose on day 4; parameters: scale not given: the % may be the effect or the level left
Plasmodium berghei [12] = test: Antimalarial activity against Plasmodium berghei NK65 infected ICR mice (Mus musculus) as reduced parasitaemia after 2.5 mg/kg intraperitoneal dose on day 4; assay type: functional; parameters: scale not given: the % may be the effect or the level left; summary of the method: as §1
Plasmodium berghei [13] = test: Antimalarial activity against Plasmodium berghei NK65 infected ICR mice (Mus musculus) as reduced parasitaemia after 12 doses of 15 mg/kg/8hrs; assay type: functional; parameters: scale not given: the % may be the effect or the level left
Summary of the method: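 Oral four-day suppressive test against P. berghei NK-65 in five ICR mice, using short-span dosing every 8 h for 12 doses in total. % parasitemia suppression on day 4 is calculated against untreated infected controls, and mean survival days and mice alive on day 30 are recorded.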

Rattus norvegicus [14] = test: AUC (0-480 mins) in Wistar rat at 10 mg/kg, iv; assay type: ADME, organism-based, Plasma; parameters: time < 8 hr, dose 10 mg/kg, route intravenous; conditions: in vivo, 8 h
Summary of the method: (§3)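 Preliminary pharmacokinetics in Wistar rats given 10 mg kg^-1 as a saline solution, either intravenously or orally. Values are the average of three animals. Half-life is determined for each route, and oral bioavailability is obtained by comparing the oral and intravenous routes.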

Rattus norvegicus [15] = test: AUC (0-480 mins) in Wistar rat at 10 mg/kg, po; assay type: ADME, organism-based, Plasma; parameters: time < 8 hr, dose 10 mg/kg, route oral; conditions: in vivo, 8 h; summary of the method: as §3
[16] = Half life in Wistar rat at 10 mg/kg, iv; assay type: ADME, organism-based; parameters: dose 10 mg/kg, route intravenous; conditions: in vivo; summary of the method: as §3
[17] = Half life in Wistar rat at 10 mg/kg, po; assay type: ADME, organism-based; parameters: dose 10 mg/kg, route oral; conditions: in vivo; summary of the method: as §3
[18] = Oral bioavailability in Wistar rat at 10 mg/kg, po; assay type: ADME, organism-based; conditions: in vivo; summary of the method: as §3
Mus musculus [19] = test: Effect on survival of Plasmodium berghei NK65 infected ICR mice (Mus musculus) assessed as mean survival days at 25 mg/kg/day, oral after 4 days
Mus musculus [20] = test: Effect on survival of Plasmodium berghei NK65 infected ICR mice (Mus musculus) assessed as mean survival days at 50 mg/kg/day, oral after 4 days
Mus musculus [21] = test: Effect on survival of Plasmodium berghei NK65 infected ICR mice (Mus musculus) assessed as mean survival days at 90 mg/kg/day, oral after 4 days
Mus musculus [22] = test: Effect on survival of Plasmodium berghei NK65 infected ICR mice (Mus musculus) assessed as mean survival days at 12 times of 30 mg/kg/8hrs, oral
Mus musculus [23] = test: Effect on survival of Plasmodium berghei NK65 infected ICR mice (Mus musculus) assessed as mean survival days at 12 times of 15 mg/kg/8hrs, oral
Mus musculus [24] = test: Effect on survival of Plasmodium berghei NK65 infected ICR mice (Mus musculus) assessed as mean survival days at 100 mg/kg/day, oral after 1 day
Plasmodium berghei [25] = test: Antimalarial activity against Plasmodium berghei NK65 infected ICR mice (Mus musculus) as reduced parasitaemia after 12 oral doses of 30 mg/kg/8hrs; parameters: scale not given: the % may be the effect or the level left
Plasmodium berghei [26] = test: Antimalarial activity against Plasmodium berghei NK65 infected ICR mice (Mus musculus) as reduced parasitaemia on 25 mg/kg/day oral dose after 4 days; parameters: scale not given: the % may be the effect or the level left
Plasmodium berghei [27] = test: Antimalarial activity against Plasmodium berghei NK65 infected ICR mice (Mus musculus) as reduced parasitaemia at 50 mg/kg/day oral dose after 4 days; parameters: scale not given: the % may be the effect or the level left
Plasmodium berghei [28] = test: Antimalarial activity against Plasmodium berghei NK65 infected ICR mice (Mus musculus) as reduced parasitaemia at 90 mg/kg/day oral dose after 4 days; parameters: scale not given: the % may be the effect or the level left
Plasmodium berghei [29] = test: Antimalarial activity against Plasmodium berghei NK65 infected ICR mice (Mus musculus) as reduced parasitaemia on day 4 after 1 day at 100 mg/kg/day oral dose; parameters: scale not given: the % may be the effect or the level left
Mus musculus [30] = test: Survival of Plasmodium berghei NK65 infected ICR mice (Mus musculus) at 20 mg/kg, intraperitoneal after 4 days; assay type: functional; summary of the method: as §2
Mus musculus [31] = test: Effect on survival of Plasmodium berghei NK65 infected ICR mice (Mus musculus) assessed as mean survival days at 2.5 mg/kg, intraperitoneal after 4 days; assay type: functional; summary of the method: as §2
[32] = Plasmodium falciparum, K1, 48 h

## C[N+](C)=c1ccc2nc3ccc(N4CCNCC4)cc3oc-2c1.[Cl-]
Plasmodium falciparum; [32]
  EC50: 28 nM
Plasmodium berghei [1]
  Activity: 54.8%
[2]
  Ratio: 2300
Mus musculus [3]
  Mean survival days: 6 days
Mus musculus [4]
  Mean survival days: 7.4 days
Plasmodium berghei [5]
  Activity: 98.1%
Mus musculus [6]
  Mean survival days: 17.6 days
Plasmodium berghei [7]
  Activity: 100%
Mus musculus [8]
  Mean survival days: 16.4 days
Mus musculus [9]
  Mean survival days: 17 days
Plasmodium berghei [10]
  Activity: 100%
Plasmodium berghei [11]
  Activity: 78.5%

## CCCCN(CCCC)c1ccc2nc3ccc(=[N+](CC)CC)cc-3oc2c1.[Cl-]
Plasmodium falciparum; [32]
  EC50: 2.4 nM
Plasmodium berghei [1]
  Activity: 83.1%
[2]
  Ratio: 350
Mus musculus [3]
  Mean survival days: 16 days

## CCN(CC)c1ccc2nc3ccc(N(CC)CC)cc3[o+]c2c1.[Cl-]
Plasmodium falciparum
  EC50: 2.8 nM
Plasmodium falciparum; [32]
  EC50: 4.7 nM
Plasmodium berghei [1]; 5 mg/kg
  Activity: 80.6% and 46.3%
[2]
  Ratio: 830 and 2400
Mus musculus [4]
  Mean survival days: >11 days
Plasmodium berghei [12]
  Activity: 30.5%
Plasmodium berghei [5]
  Activity: 95.8%
Mus musculus [6]
  Mean survival days: >14 days
Plasmodium berghei [13]
  Activity: 100%
Rattus norvegicus [14]
  AUC: 717 ng·h/mL
Rattus norvegicus [15]
  AUC: 690 ng·h/mL
[16]
  half-life: 5.8 min
[17]
  half-life: 59.2 min
[18]
  bioavailability: 96.3%
Mus musculus [19]
  Mean survival days: 7.6 days
Mus musculus [20]
  Mean survival days: 14 days
Mus musculus [21]
  Mean survival days: >24 days
Mus musculus [22]
  Mean survival days: >13 days
Mus musculus [23]
  Mean survival days: 14 days
Mus musculus [24]
  Mean survival days: 13 days
Mus musculus [9]
  Mean survival days: >28 days
Plasmodium berghei [25]
  Activity: 100%
Plasmodium berghei [26]
  Activity: 82.3%
Plasmodium berghei [27]
  Activity: 98.6%
Plasmodium berghei [28]
  Activity: 100%
Plasmodium berghei [10]
  Activity: 100%
Plasmodium berghei [11]
  Activity: 80.4%
Plasmodium berghei [29]
  Activity: 100%

## CCN(CC)c1ccc2nc3ccc(=[N+](C)C)cc-3oc2c1.[O-][Cl+3]([O-])([O-])[O-]
Plasmodium berghei [1]
  Activity: 77%
Mus musculus [3]
  Mean survival days: 9.4 days

## CN(C)c1ccc2nc3ccc(=[N+](C)C)cc-3oc2c1.[O-][Cl+3]([O-])([O-])[O-]
Plasmodium berghei [1]
  Activity: 45.9%
Mus musculus [3]
  Mean survival days: 6.7 days

## CN1CCN(c2cc(O)c3nc4ccc(=[N+](C)C)cc-4oc3c2)CC1.[Cl-]
Plasmodium falciparum; [32]
  EC50: 200 nM
Plasmodium berghei [1]
  Activity: 17.4%
[2]
  Ratio: 440
Mus musculus [3]
  Mean survival days: 5.3 days

## CCN(CC)CCCC(C)Nc1ccnc2cc(Cl)ccc12 (centres undefined) [CHLOROQUINE]
Plasmodium falciparum; [32]
  EC50: 1500 nM
[2]
  Ratio: 32
Mus musculus [4]
  Mean survival days: 22.7 days
Plasmodium berghei [11]
  Activity: 90.6%

## CCN(CC)c1ccc2nc3ccc(=[N+](C)C)cc-3oc2c1.[Cl-]
Plasmodium berghei [1]
  Activity: 85.3%
Mus musculus [3]
  Mean survival days: 10 days
Mus musculus [4]
  Mean survival days: 13 days
Plasmodium berghei [12]
  Activity: 58.7%
Mus musculus [30]
  Activity: 40%
Plasmodium berghei [5]
  Activity: 100%
Mus musculus [31]
  Mean survival days: 7.8 days
Mus musculus [6]
  Mean survival days: >17 days
Plasmodium berghei [11]
  Activity: 99.9%

## CN1CCN(c2cc(OC(=O)C(C)(C)C)c3nc4ccc(=[N+](C)C)cc-4oc3c2)CC1.[Cl-]
Plasmodium falciparum; [32]
  EC50: 270 nM
Plasmodium berghei [1]
  Activity: 19.9%
[2]
  Ratio: 160
Mus musculus [3]
  Mean survival days: 5.4 days

## CCCCN(CCCC)c1ccc2nc3ccc(=[N+](C)C)cc-3oc2c1.[O-][Cl+3]([O-])([O-])[O-]
Plasmodium berghei [1]
  Activity: 90.3%
Mus musculus [3]
  Mean survival days: 11.4 days

## CCN(C)c1ccc2nc3ccc(=[N+](C)C)cc-3oc2c1.[O-][Cl+3]([O-])([O-])[O-]
Plasmodium berghei [1]
  Activity: 71.7%
Mus musculus [3]
  Mean survival days: 6.7 days

## CN(C)c1ccc2nc3ccc(=[N+](C)C)cc-3oc2c1.[Cl-].[Cl][Zn][Cl]
Plasmodium falciparum; [32]
  EC50: 12.6 nM
Plasmodium berghei [1]
  Activity: 17.1%
[2]
  Ratio: 700
Mus musculus [3]
  Mean survival days: 5.6 days

## CN(C)c1cc(O)c2nc3ccc(=[N+](C)C)cc-3oc2c1.[Cl-]
Plasmodium berghei [1]
  Activity: 4.2%
Mus musculus [3]
  Mean survival days: 5.3 days
